Data from ChEMBL document CHEMBL1136943, “Nocathiacin analogs: Synthesis and antibacterial activity of novel water-soluble amides” (Bioorg Med Chem Lett, 2009).
In brackets after ≈: the same amount, converted by molar mass.

Experiments:
Staphylococcus aureus [1] = assay: Antibacterial activity against Staphylococcus aureus MB2865 in liquid culture by turbidity method; type: functional
Summary of the method: (§1)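 MIC is the lowest concentration giving 100% inhibition of bacterial growth in liquid culture, read by turbidity.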

Streptococcus pneumoniae = assay: Antibacterial activity against Streptococcus pneumoniae CL2883 in liquid culture by turbidity method; type: functional; summary of the method: as §1
Enterococcus faecalis = assay: Antibacterial activity against Enterococcus faecalis C21560 in liquid culture by turbidity method; type: functional; summary of the method: as §1
Staphylococcus aureus [2] = assay: Antibacterial activity against Staphylococcus aureus infected in mouse model assessed as reduction of >= 2 log 10 cfu kidney burden; type: functional
Summary of the method: (§2)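 Systemic S. aureus infection mouse model (SATOA). Compounds were given iv; […]. Kidney bacterial burden (cfu) was compared with untreated control. ED99 is the dose giving a reduction of at least 2 log10 cfu in kidney burden.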

[3] = molecular target: T1, Type-2 angiotensin II receptor (Homo sapiens, UniProt P50052); assay: Inhibition of AT2 receptor
T1 sequence (P50052 whole entry): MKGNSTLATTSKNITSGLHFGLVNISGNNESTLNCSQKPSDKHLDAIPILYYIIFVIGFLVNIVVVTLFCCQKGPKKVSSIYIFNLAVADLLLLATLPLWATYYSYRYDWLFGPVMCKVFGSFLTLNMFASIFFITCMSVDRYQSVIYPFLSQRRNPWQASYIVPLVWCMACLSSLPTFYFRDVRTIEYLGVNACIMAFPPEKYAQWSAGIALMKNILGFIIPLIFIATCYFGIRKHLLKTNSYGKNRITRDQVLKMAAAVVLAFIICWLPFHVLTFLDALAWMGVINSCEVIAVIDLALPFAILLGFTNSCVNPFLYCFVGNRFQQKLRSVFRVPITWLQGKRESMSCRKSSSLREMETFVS
Summary of the method: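 AT2 IC50 derived from four dose levels per compound, following a published protocol.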

[4] = Solubility in water at pH 3.4; type: physicochemical
Summary of the method: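 Amorphous powders from lyophilized material, as TFA salts; aqueous solubility measured by nephelometry.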

[5] = Terminal half life in dog at 1 mg/kg, iv; type: ADME, organism-based, Canis lupus familiaris; parameters: dose 1 mg/kg, route intravenous; details: in vivo, read-out: beta t1/2 (converted)
Summary of the method: (§3)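 Single iv dose of 1 mg/kg in EtOH/PEG400/H2O (10:15:75). Clearance was measured in plasma, with steady-state volume of distribution and terminal half-life derived.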

Cytochrome P450 2C8 = molecular target: T2, Cytochrome P450 2C8 (Homo sapiens, UniProt P10632); assay: Inhibition of CYP2C8; type: ADME
T2 sequence (P10632 whole entry): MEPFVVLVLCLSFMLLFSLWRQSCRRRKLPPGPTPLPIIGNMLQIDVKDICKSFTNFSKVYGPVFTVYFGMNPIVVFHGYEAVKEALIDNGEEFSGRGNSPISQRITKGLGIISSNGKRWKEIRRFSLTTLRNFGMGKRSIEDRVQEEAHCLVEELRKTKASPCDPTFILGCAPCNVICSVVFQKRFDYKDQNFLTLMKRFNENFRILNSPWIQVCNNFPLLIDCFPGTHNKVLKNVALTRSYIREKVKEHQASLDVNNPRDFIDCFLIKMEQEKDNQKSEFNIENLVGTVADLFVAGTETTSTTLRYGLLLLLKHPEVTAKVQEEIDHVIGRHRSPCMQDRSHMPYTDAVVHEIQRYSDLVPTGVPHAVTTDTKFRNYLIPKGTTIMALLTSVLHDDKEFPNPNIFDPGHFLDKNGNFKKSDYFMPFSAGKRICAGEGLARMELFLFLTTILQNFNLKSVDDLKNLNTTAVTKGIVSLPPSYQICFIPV

Staphylococcus aureus [6] = assay: Antibacterial activity against methicillin-resistant Staphylococcus aureus COL infected mouse thigh model assessed as reduction of bacterial load at 1 mg/kg, iv, bid after 24 hrs; type: functional
Summary of the method: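 Mouse MRSA COL thigh infection, 4 mice per group. Test article given intravenously, 0.2 ml, twice daily. Thighs harvested aseptically 24 h after challenge. Bacterial load compared with untreated controls as log reduction over 24 h.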

Cytochrome P450 2D6 = Cytochrome P450 2D6 (Homo sapiens, UniProt P10635); assay: Inhibition of CYP2D6; type: ADME
Cytochrome P450 2D6, sequence (P10635 whole entry): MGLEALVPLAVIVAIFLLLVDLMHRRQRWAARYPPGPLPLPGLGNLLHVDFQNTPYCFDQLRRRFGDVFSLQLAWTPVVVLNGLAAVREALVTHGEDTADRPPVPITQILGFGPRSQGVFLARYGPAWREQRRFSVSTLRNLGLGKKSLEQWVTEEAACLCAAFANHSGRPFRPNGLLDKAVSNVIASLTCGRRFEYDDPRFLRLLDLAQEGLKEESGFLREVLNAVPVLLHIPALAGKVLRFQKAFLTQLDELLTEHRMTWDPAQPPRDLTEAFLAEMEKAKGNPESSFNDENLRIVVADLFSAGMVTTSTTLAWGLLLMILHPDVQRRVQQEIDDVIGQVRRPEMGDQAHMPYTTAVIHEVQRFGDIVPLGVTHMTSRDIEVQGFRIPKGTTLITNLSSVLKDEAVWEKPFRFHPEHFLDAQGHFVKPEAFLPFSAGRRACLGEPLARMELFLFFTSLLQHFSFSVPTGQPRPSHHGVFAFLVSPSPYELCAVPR

[7] = Plasma clearance in rat at 1 mg/kg, iv; type: ADME, organism-based; parameters: dose 1 mg/kg, route intravenous; summary of the method: as §3
Staphylococcus aureus [8] = assay: Antibacterial activity against methicillin-resistant Staphylococcus aureus; type: functional
Summary of the method: (§4)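 MIC taken as the lowest concentration giving 100% inhibition of bacterial growth in liquid culture, judged by turbidity.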

[9] = Volume of distribution in steady state in rat at 1 mg/kg, iv; type: ADME, organism-based; parameters: dose 1 mg/kg, route intravenous; details: in vivo, read-out: Vdss; summary of the method: as §3
[10] = Volume of distribution in steady state in monkey at 1 mg/kg, iv; type: ADME, organism-based, Macaca mulatta; parameters: dose 1 mg/kg, route intravenous; details: rhesus monkey, in vivo, read-out: Vdss; summary of the method: as §3
Cytochrome P450 3A4 = Cytochrome P450 3A4 (Homo sapiens, UniProt P08684); assay: Inhibition of CYP3A4; type: ADME
Cytochrome P450 3A4, sequence (P08684 whole entry): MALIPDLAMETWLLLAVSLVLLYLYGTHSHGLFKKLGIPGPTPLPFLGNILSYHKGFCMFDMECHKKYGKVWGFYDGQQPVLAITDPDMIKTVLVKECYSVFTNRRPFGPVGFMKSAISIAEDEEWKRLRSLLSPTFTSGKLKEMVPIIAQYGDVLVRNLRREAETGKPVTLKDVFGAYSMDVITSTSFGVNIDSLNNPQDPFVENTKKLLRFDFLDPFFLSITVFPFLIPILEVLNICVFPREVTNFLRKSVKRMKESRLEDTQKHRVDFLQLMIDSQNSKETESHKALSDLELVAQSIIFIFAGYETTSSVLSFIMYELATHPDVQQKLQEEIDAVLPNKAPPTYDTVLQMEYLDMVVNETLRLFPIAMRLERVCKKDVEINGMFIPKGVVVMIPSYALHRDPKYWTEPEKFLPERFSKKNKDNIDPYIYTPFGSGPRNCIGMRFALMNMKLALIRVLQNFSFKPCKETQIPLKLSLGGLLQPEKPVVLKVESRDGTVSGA

Cytochrome P450 1A2 = molecular target: T3, Cytochrome P450 1A2 (Homo sapiens, UniProt P05177); assay: Inhibition of CYP1A2; type: ADME
T3 sequence (P05177 whole entry): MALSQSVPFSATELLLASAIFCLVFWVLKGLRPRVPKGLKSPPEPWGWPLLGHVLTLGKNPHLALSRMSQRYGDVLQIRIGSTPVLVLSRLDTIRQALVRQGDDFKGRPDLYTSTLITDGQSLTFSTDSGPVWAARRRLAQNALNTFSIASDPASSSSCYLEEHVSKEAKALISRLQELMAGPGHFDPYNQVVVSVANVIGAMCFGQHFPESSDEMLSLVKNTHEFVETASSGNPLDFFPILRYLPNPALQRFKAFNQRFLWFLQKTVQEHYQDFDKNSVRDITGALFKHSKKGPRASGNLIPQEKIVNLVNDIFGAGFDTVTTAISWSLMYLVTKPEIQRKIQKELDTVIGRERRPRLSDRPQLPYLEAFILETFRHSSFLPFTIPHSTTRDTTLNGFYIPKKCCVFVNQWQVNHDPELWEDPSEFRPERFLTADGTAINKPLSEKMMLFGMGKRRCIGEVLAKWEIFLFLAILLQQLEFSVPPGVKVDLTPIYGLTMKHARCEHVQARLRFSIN

[11] = Volume of distribution in steady state in mouse at 1 mg/kg, iv; type: ADME, organism-based; parameters: dose 1 mg/kg, route intravenous; details: in vivo, read-out: Vdss; summary of the method: as §3
[12] = Terminal half life in monkey at 1 mg/kg, iv; type: ADME, organism-based, Macaca mulatta; parameters: dose 1 mg/kg, route intravenous; details: rhesus monkey, in vivo, read-out: beta t1/2 (converted); summary of the method: as §3
[13] = molecular target: T4, Nuclear receptor subfamily 1 group I member 2 (Homo sapiens, UniProt O75469); assay: Activity at human PXR
T4 sequence (O75469 whole entry): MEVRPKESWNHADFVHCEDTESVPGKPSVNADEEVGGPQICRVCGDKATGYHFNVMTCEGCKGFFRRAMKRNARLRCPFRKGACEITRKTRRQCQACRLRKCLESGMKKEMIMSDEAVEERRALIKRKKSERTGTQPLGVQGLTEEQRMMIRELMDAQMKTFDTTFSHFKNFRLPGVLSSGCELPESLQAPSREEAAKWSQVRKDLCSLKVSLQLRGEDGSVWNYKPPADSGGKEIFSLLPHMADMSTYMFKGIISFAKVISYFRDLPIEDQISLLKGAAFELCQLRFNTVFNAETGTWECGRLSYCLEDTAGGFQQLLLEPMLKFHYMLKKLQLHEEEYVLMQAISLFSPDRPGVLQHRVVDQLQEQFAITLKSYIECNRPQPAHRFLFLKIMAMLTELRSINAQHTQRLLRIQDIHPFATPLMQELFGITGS

[14] = Terminal half life in mouse at 1 mg/kg, iv; type: ADME, organism-based; parameters: dose 1 mg/kg, route intravenous; details: in vivo, read-out: beta t1/2 (converted); summary of the method: as §3
[15] = Volume of distribution in steady state in dog at 1 mg/kg, iv; type: ADME, organism-based, Canis lupus familiaris; parameters: dose 1 mg/kg, route intravenous; details: in vivo, read-out: Vdss; summary of the method: as §3
[16] = Plasma clearance in monkey at 1 mg/kg, iv; type: ADME, organism-based, Macaca mulatta; parameters: dose 1 mg/kg, route intravenous; details: rhesus monkey; summary of the method: as §3
Staphylococcus aureus [17] = assay: Antibacterial activity against Staphylococcus aureus infected iv bid dosed mouse model assessed as reduction of colony forming unit in kidney; type: functional; summary of the method: as §2
[18] = Plasma clearance in dog at 1 mg/kg, iv; type: ADME, organism-based, Canis lupus familiaris; parameters: dose 1 mg/kg, route intravenous; summary of the method: as §3
Cytochrome P450 2C9 = Cytochrome P450 2C9 (Homo sapiens, UniProt P11712); assay: Inhibition of CYP2C9; type: ADME
Cytochrome P450 2C9, sequence (P11712 whole entry): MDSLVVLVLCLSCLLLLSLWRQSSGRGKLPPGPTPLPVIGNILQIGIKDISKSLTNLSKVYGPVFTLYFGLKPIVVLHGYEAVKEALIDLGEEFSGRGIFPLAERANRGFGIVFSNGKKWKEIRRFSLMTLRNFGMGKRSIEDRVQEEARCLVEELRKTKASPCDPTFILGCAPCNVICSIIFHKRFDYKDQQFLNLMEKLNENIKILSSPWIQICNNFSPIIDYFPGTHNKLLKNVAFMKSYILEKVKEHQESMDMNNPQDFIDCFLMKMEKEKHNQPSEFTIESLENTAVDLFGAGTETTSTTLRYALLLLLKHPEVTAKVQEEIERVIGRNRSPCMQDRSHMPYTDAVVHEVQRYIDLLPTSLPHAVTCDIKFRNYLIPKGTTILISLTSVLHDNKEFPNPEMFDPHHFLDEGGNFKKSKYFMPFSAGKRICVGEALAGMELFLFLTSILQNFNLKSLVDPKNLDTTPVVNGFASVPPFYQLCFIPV

[19] = Terminal half life in rat at 1 mg/kg, iv; type: ADME, organism-based; parameters: dose 1 mg/kg, route intravenous; details: in vivo, read-out: beta t1/2 (converted); summary of the method: as §3
Enterococcus = assay: Antibacterial activity against vancomycin-resistant Enterococcus; type: functional; summary of the method: as §4
Cytochrome P450 2C19 = Cytochrome P450 2C19 (Homo sapiens, UniProt P33261); assay: Inhibition of CYP2C19; type: ADME
Cytochrome P450 2C19, sequence (P33261 whole entry): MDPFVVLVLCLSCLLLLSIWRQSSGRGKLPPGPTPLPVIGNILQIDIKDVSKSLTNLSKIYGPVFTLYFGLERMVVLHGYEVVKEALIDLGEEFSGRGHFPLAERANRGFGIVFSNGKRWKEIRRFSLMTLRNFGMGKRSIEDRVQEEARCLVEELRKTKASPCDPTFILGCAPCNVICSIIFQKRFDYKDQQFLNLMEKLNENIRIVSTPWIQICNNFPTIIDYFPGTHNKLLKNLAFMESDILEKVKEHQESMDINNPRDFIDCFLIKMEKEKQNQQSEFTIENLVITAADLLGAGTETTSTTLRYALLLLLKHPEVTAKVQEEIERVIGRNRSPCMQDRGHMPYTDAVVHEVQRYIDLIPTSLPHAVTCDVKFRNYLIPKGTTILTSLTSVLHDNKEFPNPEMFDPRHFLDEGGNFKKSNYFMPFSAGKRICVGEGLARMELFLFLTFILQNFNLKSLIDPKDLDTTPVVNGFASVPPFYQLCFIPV

Compound `CO/C(C)=C1/NC(=O)[C@H]([C@@H](C)O)NC(=O)c2csc(n2)-c2cc(O)c(-c3nc(C(=O)N4CCN(C)CC4)cs3)nc2-c2csc(n2)[C@@H]2COC(=O)c3c4c5c(cccc5n3O)COC(=O)[C@@H](O[C@H]3C[C@](C)(O)[C@H](N(C)C)[C@H](C)O3)[C@@H](OC4)[C@H](NC(=O)c3csc1n3)c1nc(cs1)C(=O)N2` has an MIC (Staphylococcus aureus [1]) of 0.06 µg/mL (≈ 0.0413 µM), an MIC (Streptococcus pneumoniae) of 0.015 µg/mL (≈ 0.0103 µM) and an MIC (Enterococcus faecalis) of 0.06 µg/mL (≈ 0.0413 µM). The ED99 (Staphylococcus aureus [2]) was 0.24 mg/kg and the IC50 [3] was 0.102 µM.
`CO/C(C)=C1/NC(=O)[C@H]([C@@H](C)O)NC(=O)c2csc(n2)-c2cc(OC)c(-c3nc(C(=O)NCCCN4CCOCC4)cs3)nc2-c2csc(n2)[C@@H]2COC(=O)c3c4c5c(cccc5n3O)COC(=O)[C@@H](O[C@H]3C[C@](C)(O)[C@H](N(C)C)[C@H](C)O3)[C@@H](OC4)[C@H](NC(=O)c3csc1n3)c1nc(cs1)C(=O)N2.Cl` gave a solubility [4] of 68 mg/mL.
In the case of `CO/C(C)=C1/NC(=O)[C@H]([C@@H](C)O)NC(=O)c2csc(n2)-c2cc(OC)c(-c3nc(C(=O)NCCCN4CCOCC4)cs3)nc2-c2csc(n2)[C@@H]2COC(=O)c3c4c5c(cccc5n3O)COC(=O)[C@@H](O[C@H]3C[C@](C)(O)[C@H](N(C)C)[C@H](C)O3)[C@@H](OC4)[C@H](NC(=O)c3csc1n3)c1nc(cs1)C(=O)N2`, the half-life [5] is reported as 5.4 h, the IC50 (Cytochrome P450 2C8) is reported as 71 µM and the Activity (Staphylococcus aureus [6]) is reported as 1.22. For the same compound, the IC50 (Cytochrome P450 2D6) was at least 100 µM, the clearance [7] was 51.3 mL/min/kg and the MIC (Staphylococcus aureus [8]) was 0.00095 µg/mL (≈ 0.000629 µM). For the same compound, the MIC (Staphylococcus aureus [1]) was 0.01 µg/mL (≈ 0.00662 µM), the Vd [9] was 15.5 L/kg and the Vd [10] was 1.2 L/kg. It also gave an IC50 (Cytochrome P450 3A4) of at least 100 µM, an IC50 (Cytochrome P450 1A2) of at least 100 µM and a Vd [11] of 18.7 L/kg. For the same compound, the half-life [12] was 6.5 h, the Activity [13] was “Not Active” and the half-life [14] was 5 h. The Vd [15] was 3.3 L/kg, the clearance [16] was 15 mL/min/kg and the ED99 (Staphylococcus aureus [17]) was 0.27 mg/kg. The clearance [18] was 15.6 mL/min/kg, the IC50 (Cytochrome P450 2C9) was at least 100 µM and the half-life [19] was 6.4 h. The IC50 [3] was 5.07 µM, the MIC (Enterococcus) was 0.06 µg/mL (≈ 0.0397 µM) and the IC50 (Cytochrome P450 2C19) was at least 100 µM.
`CO/C(C)=C1/NC(=O)[C@H]([C@@H](C)O)NC(=O)c2csc(n2)-c2cc(O)c(-c3nc(C(=O)O)cs3)nc2-c2csc(n2)[C@@H]2COC(=O)c3c4c5c(cccc5n3O)COC(=O)[C@@H](O[C@H]3C[C@](C)(O)[C@H](N(C)C)[C@H](C)O3)[C@@H](OC4)[C@H](NC(=O)c3csc1n3)c1nc(cs1)C(=O)N2` [NOCATHIACIN ACID] gave an MIC (Staphylococcus aureus [1]) of 8 µg/mL (≈ 5.84 µM), an MIC (Streptococcus pneumoniae) of 2 µg/mL (≈ 1.46 µM) and an MIC (Enterococcus faecalis) of over 8 µg/mL. It also gave an IC50 [3] of 1.12 µM.
In the case of `CO/C(C)=C1/NC(=O)[C@H]([C@@H](C)O)NC(=O)c2csc(n2)-c2cc(OC)c(-c3nc(C(=O)NCCCN4CCN(C)CC4)cs3)nc2-c2csc(n2)[C@@H]2COC(=O)c3c4c5c(cccc5n3O)COC(=O)[C@@H](O[C@H]3C[C@](C)(O)[C@H](N(C)C)[C@H](C)O3)[C@@H](OC4)[C@H](NC(=O)c3csc1n3)c1nc(cs1)C(=O)N2`, the MIC (Staphylococcus aureus [1]) is reported as 0.09 µg/mL (≈ 0.0591 µM) and the IC50 [3] is reported as 0.85 µM.
